Active and inactive are the calls of the source.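 Rule for the calls, unless noted: active = inhibition at or above 50% at 10 µM; inactive = inhibition below 50%.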

Experiment [1] can be described thus: inhibitors of TNFa-induced NFkB p65 translocation, primary screen, imaging, HUVEC, MLSMR starter and 10KST1 sets (AID 438;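 active = inhibition above 20% together with a positive visual image hit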;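 note: compound added about 3h40 before a 20 min TNFalpha stimulation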;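 for inhibition: signal is the nuclear over cytoplasmic p65 intensity ratio per well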). The following applies: HUVEC TNFa-induced p65 nuclear translocation; cell count: measured here: nuclei count (cytotoxicity indicator), at 2.08 µM; inhibition: at 2 µM, stronger effect = higher value, 0% TNFa-plus-vehicle, 100% no-TNFa wells.
Experiment [2] is described as follows: reduction of polyQ htt aggregates in cells – imaging, exon1htt(103Q)mCFP cells, high-content imaging, primary screen (AID 483;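 active = visual image review flags a hit and inhibition of aggregation exceeds 20%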;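 note: compound exposure lasted 3 days before fixation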;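 for nuclei count: percent of the per-plate median nuclei count of sample wells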). The following applies: exon1htt(103Q)mCFP cell line, aggregate imaging, at 2 µM; inhibition of aggregation: stronger effect = higher value; nuclei count: measured here: cell count, toxicity.
Experiment [3] is described as follows: endothelial E-selectin expression blockers – imaging, HUVEC, immunofluorescence, MLSMR starter and 10KST1 sets, primary screen (AID 487;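 active = visually confirmed hit in the image check and inhibition above 20%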;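 for inhibition: signal is fraction of cell area covered by stained E-selectin grains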;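 for nuclei count: 100% = median nuclei count of all wells on the same plate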). Conditions: HUVEC TNFalpha-induced E-selectin immunofluorescence imaging, at 2 µM; inhibition: stronger effect = higher value; nuclei count: measured here: cell number, toxicity.
Experiment [4] addresses Voltage-gated potassium channel subunit beta-2 (Rattus norvegicus) (UniProt P62483). Kind of experiment: inhibitors of rat Kvbeta2 reductase activity – biochemical, NADPH fluorescence, primary screen (AID 622;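 active = fluorescence slope higher than the sample average by over 3 SD, cut at about -0.22 in these data, passing the limit was not always enough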;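 note: slope of raw intensity against log time taken from 70 to 1610 s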). Conditions: recombinant KvBeta, 4-cyanobenzaldehyde reduction, at 10 µM, stronger effect = higher value.
For experiment [5] the target is unchanged. Kind of experiment: enhancers of rat Kvbeta2 NADPH turnover – biochemical, NADPH fluorescence, primary screen (AID 623;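 active = NADPH fluorescence slope more negative than the mean of all samples by about 3 SD, 99.7% confidence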;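 note: fluorescence intensity change per second fitted from 20 to 320 s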). Conditions: Recombinant KvBeta, NADPH fluorescence decrease slope, 10 min; at 10 µM; stronger effect = lower value.
For experiment [6], the target named is Alpha-2C adrenergic receptor (Homo sapiens) (UniProt P18825). Kind of experiment: compounds altering alpha2C-coupled GIRK flux – cell-based, HEK293 alpha2C/GIRK1/2, thallium flux, primary screen (AID 624;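 active = fluorescence slope after compound addition differing from the mean of all screened samples at 99.7% confidence, in either direction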;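 note: slope of fluorescence ratio to pre-addition baseline per second over 15 to 24 s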). The following applies: thallium flux BTC fluorescence, at 10 µM, actives lie on both sides.
Experiment [7] in a line: inhibitors of larval lipid processing in zebrafish, primary screen, whole organism, PED6 fluorescence, gall bladder and intestine (AID 686;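 active = a full or partial loss of lipid-probe fluorescence in the fish gall bladder, intestine or both, judged by eye; inactive = no fluorescence loss, or compound toxic to the fish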;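 note: signal comes from phospholipase A2 cleavage of quenched PED6 carried via bile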). Conditions: Zebrafish larvae PED6 lipid processing, fluorescence scoring; screened at 20 µM (by protocol). The essentials: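 Doses: 20 µM single dose. Test system: live zebrafish larvae aged 5-7 days, whole organism. Quantity: five larvae per well. Measured by: By-eye fluorescence microscopy. Reagent: ingested quenched lipid PED6 at 100 nM. Read-out: visual per-well fluorescence inhibition score. Times: overnight exposure of larvae to compound plus PED6.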

Experiment [8] in a line: blockers of RIG-like receptor reporter activation – cell-based, Sendai virus stimulus, luciferase, 10K MLSCN set, TLR/RLR signaling modifier project, primary screen (AID 602276).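 Note: firefly luciferase from ISG56 promoter only with Renilla not read in this screen; 0% = Sendai virus plus DMSO and 100% = medium plus DMSO without virus.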 Conditions: HEK293 RL24 IRF3 luciferase reporter, at 10 µM, stronger effect = higher value.
Experiment [9] in a line: TLR3 IRF3 reporter activation blockers – cell-based, poly I:C stimulus, luciferase, 10K MLSCN set, primary screen (AID 602277;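 active = inhibition of the reporter signal at or above 50%; inactive = inhibition below 50%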). The following applies: HEK293-TLR3 RL24 IRF3 luciferase reporter, at 10 µM, stronger effect = higher value.

Alpha-2C adrenergic receptor (Homo sapiens), sequence (P18825 whole entry, looked up): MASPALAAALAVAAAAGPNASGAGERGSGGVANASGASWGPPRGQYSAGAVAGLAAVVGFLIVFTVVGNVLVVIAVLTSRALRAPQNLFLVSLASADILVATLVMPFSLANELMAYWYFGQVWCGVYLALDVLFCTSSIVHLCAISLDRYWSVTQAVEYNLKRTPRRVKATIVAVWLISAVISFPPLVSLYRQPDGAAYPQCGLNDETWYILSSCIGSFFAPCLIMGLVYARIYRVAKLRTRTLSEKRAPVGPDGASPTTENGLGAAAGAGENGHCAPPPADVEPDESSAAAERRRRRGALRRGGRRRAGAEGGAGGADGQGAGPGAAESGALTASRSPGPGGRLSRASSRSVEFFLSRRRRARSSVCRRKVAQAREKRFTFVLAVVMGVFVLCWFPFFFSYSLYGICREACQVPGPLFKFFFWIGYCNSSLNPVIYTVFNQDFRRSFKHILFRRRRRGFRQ
Voltage-gated potassium channel subunit beta-2 (Rattus norvegicus), sequence (P62483 whole entry, looked up): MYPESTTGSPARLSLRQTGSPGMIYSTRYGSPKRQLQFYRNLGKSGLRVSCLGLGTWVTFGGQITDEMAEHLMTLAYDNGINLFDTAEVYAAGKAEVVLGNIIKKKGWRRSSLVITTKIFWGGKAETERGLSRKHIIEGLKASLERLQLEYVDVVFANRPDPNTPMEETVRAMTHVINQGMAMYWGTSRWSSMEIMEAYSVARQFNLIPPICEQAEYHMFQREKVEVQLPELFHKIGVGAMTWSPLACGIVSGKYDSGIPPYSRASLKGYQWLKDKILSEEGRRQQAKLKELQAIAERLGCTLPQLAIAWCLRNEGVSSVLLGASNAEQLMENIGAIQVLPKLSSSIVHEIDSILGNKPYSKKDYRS

`O=C(CN(Cc1ccc(F)cc1)C(=O)c1ccco1)NCc1ccc(F)cc1`: the cell count in experiment [1] was determined as 357. The inhibition (usually the relative decrease from the control value, in per cent) in [1] was 6.8% (inactive); in experiment [3], -382% (inactive); in experiment [8], 14.4% (inactive); in experiment [9], 21.2% (inactive). Also, the inhibition of aggregation in experiment [2] is 7% (inactive). Further, the nuclei count is 90.9% in experiment [2] and 130% in [3]. Further, in [4], the fluorescence slope is -0.359 (inactive). For the same compound, the NADPH fluorescence slope in experiment [5] is -3.4e-05 (inactive). Moreover, the slope in experiment [6] is 0.00584 (inactive). For the same compound, in [7], the call was inactive.

Take `Brc1ccc2ncnc(Nc3ccc(N4CCOCC4)cc3)c2c1`: the cell count in experiment [1] worked out at 534. The inhibition in [1] was -13.2% (inactive); in experiment [3], 29.5% (inactive); in [8], 16.4% (inactive); in [9], 1.52% (inactive). In addition, the inhibition of aggregation in [2] was 8.9% (inactive). The nuclei count in [2] was found to be 106%; in [3] it was 84.4%. The fluorescence slope in experiment [4] is -0.375 (inactive). Moreover, in [5], the NADPH fluorescence slope was -5.5e-05 (inactive). In addition, the slope in experiment [6] was 0.00328 (inactive). Moreover, the call in experiment [7] was inactive.

In the case of `Cc1oc(-c2ccccc2F)nc1CS(=O)(=O)CC(=O)N1CCCCCC1`, the cell count in [1] is 712. For the same compound, the inhibition is -1.1% (inactive) in experiment [1], -40.3% (inactive) in [3], -6.49% (inactive) in [8] and 1.53% (inactive) in experiment [9]. Moreover, the inhibition of aggregation in experiment [2] was -22.4% (inactive). The values for the nuclei count in experiment [2] and in [3] were 116% and 117%, respectively. Further, the fluorescence slope in [4] is -0.57 (inactive). Also, the NADPH fluorescence slope in experiment [5] is -9.9e-06 (inactive). Besides, in [6], the slope is 0.00627 (inactive).

Take `CN1CCN(C(=O)C2(NC(=O)Nc3cccc(F)c3)CCCCC2)CC1`: the cell count in experiment [1] came to 586. Moreover, the inhibition was -33.7% (inactive) in experiment [1], -39.7% (inactive) in experiment [3], 3.99% (inactive) in experiment [8] and 3.07% (inactive) in experiment [9]. Further, the inhibition of aggregation in [2] is -14.5% (inactive). Moreover, the nuclei count in [2] was 105%; in [3], 109%. The fluorescence slope in experiment [4] is -0.596 (inactive). Also, the NADPH fluorescence slope in [5] is -4.2e-05 (inactive). Further, the slope in experiment [6] was 0.00664 (inactive).

Turning to `O=S(=O)(Cc1ccccc1)N1CCN(Cc2ccccc2)CC1`, the cell count in experiment [1] stood at 386. Besides, the inhibition in [1] was 4.8% (inactive); in [3] it was -74.1% (inactive); in [8], -12% (inactive); in experiment [9], -7.67% (inactive). Moreover, in [2], the inhibition of aggregation is 12.7% (inactive). In addition, the values for the nuclei count in [2] and in [3] were 103% and 117%, respectively. The fluorescence slope in [4] was -0.46 (inactive). The NADPH fluorescence slope in [5] was 4.9e-05 (inactive). In experiment [6], the slope is 0.00741 (inactive).

On to `c1cncc(C2Nc3ccccc3-c3nc4ccccc4n32)c1` (configuration not stated), for which the cell count in experiment [1] worked out at 428. Further, the inhibition was 21.8% (active) in [1], -151% (inactive) in experiment [3], -7% (inactive) in experiment [8] and -38.6% (inactive) in experiment [9]. In experiment [2], the inhibition of aggregation was 2.7% (inactive). Also, the nuclei count in experiment [2] turned out to be 93.3%; in [3], 116%. Further, the fluorescence slope in experiment [4] was -0.37 (inactive). Moreover, the NADPH fluorescence slope in experiment [5] is -5.6e-05 (inactive). Moreover, the slope in experiment [6] was 0.00507 (inactive). The compound was classed as inactive in experiment [7].

Consider `CSc1c(CC(=O)NCCO)n(C)c2ccccc12`, for which the cell count in experiment [1] stood at 575. The inhibition is -14% (inactive) in experiment [1], -3.5% (inactive) in experiment [3], 1.14% (inactive) in experiment [8] and 5.52% (inactive) in experiment [9]. The inhibition of aggregation in experiment [2] is 8.4% (inactive). In addition, the figures for the nuclei count in [2] and in [3] were 88% and 105%, respectively. For the same compound, in [4], the fluorescence slope was -0.338 (inactive). Moreover, in [5], the NADPH fluorescence slope is 1.3e-05 (inactive). Besides, the slope in [6] was 0.005 (inactive). Further, the compound was classed as inactive in [7].

With `O=C(Nc1cccc2ncccc12)c1ccc2c(c1)OCCO2`, in [1], the cell count came out at 586. The inhibition in experiment [1] is 2.2% (inactive); in experiment [3], -8.1% (inactive); in [8] it was -12.7% (inactive); in experiment [9], -8.56% (inactive). Also, the inhibition of aggregation in [2] is 11.1% (inactive). Besides, the nuclei count in [2] came to 101%; in experiment [3], 81.2%. Further, the fluorescence slope in experiment [4] is -0.46 (inactive). Further, in experiment [5], the NADPH fluorescence slope is -4.6e-05 (inactive). Also, the slope in experiment [6] is 0.00308 (inactive).

For `O=C(CSc1nnc(Cc2ccccc2)n1-c1cccc(Cl)c1)N1CCOCC1`, in experiment [1], the cell count came out at 352. Also, the inhibition in experiment [1] was 10.5% (inactive); in experiment [3], -207% (inactive); in [8] it was -1.07% (inactive); in experiment [9], 9.14% (inactive). Also, the inhibition of aggregation in experiment [2] is -18.8% (inactive). The nuclei count in experiment [2] stood at 85.8%; in [3], 119%. In addition, the fluorescence slope in experiment [4] was -0.4 (inactive). For the same compound, the NADPH fluorescence slope in experiment [5] is -4.5e-05 (inactive). Moreover, in experiment [6], the slope was 0.00585 (inactive). Further, the call in experiment [7] was inactive.

Regarding `O=C1OCCC1Sc1ncnc2sccc12` (configuration not stated), the cell count in [1] was 498. For the same compound, the inhibition in experiment [1] is -6.8% (inactive); in experiment [3], -1.7% (inactive); in experiment [8] it was 9.26% (inactive); in [9], 12.3% (inactive). Besides, in experiment [2], the inhibition of aggregation is -0.5% (inactive). The nuclei count in experiment [2] turned out to be 125%; in experiment [3] it was 110%. In addition, the fluorescence slope in experiment [4] was -0.376 (inactive). Moreover, in [5], the NADPH fluorescence slope was -7.9e-05 (inactive). For the same compound, in experiment [6], the slope is 0.00502 (inactive). For the same compound, the compound was classed as inactive in [7].

With `O=C(Nc1ccon1)c1cccc(S(=O)(=O)N2CCCC2)c1`, the cell count in experiment [1] stood at 307. Besides, the inhibition in experiment [1] was -2.7% (inactive); in [3], -11.9% (inactive); in experiment [8], 13.5% (inactive); in experiment [9] it was 13.6% (inactive). Besides, in experiment [2], the inhibition of aggregation was 21% (inactive). Further, the nuclei count is 86.7% in [2] and 102% in [3]. In addition, the fluorescence slope in experiment [4] was -0.374 (inactive). Further, the NADPH fluorescence slope in [5] was -1.7e-05 (inactive). Further, the slope in experiment [6] is 0.00556 (inactive). For the same compound, the result in experiment [7] was inactive.

As to `Cc1nc2ccccc2c(=O)n1NC(=O)Nc1ccccc1`, the cell count in [1] amounted to 592. Moreover, the inhibition in experiment [1] was 0% (inactive); in experiment [3], -41.3% (inactive); in [8], 12.6% (inactive); in experiment [9], -4.39% (inactive). The inhibition of aggregation in experiment [2] is 17.7% (inactive). Moreover, the nuclei count in [2] is 83.8%; in [3] it was 97.5%. In addition, the fluorescence slope in [4] was -0.359 (inactive). Moreover, in experiment [5], the NADPH fluorescence slope is -2.7e-05 (inactive). In experiment [6], the slope was 0.00703 (inactive). Also, the compound was classed as inactive in experiment [7].

For `CCOC(=O)Cn1nnnc1CN(Cc1ccc(OC)cc1)Cc1cc2cc(C)ccc2[nH]c1=O`, the cell count in experiment [1] stood at 623. The inhibition in experiment [1] is -4.9% (inactive); in [3], 62.8% (inactive); in experiment [8] it was -4.16% (inactive); in experiment [9], -1.51% (inactive). Besides, the inhibition of aggregation in experiment [2] was -27% (inactive). Besides, the figures for the nuclei count in experiment [2] and in experiment [3] were 112% and 135%, respectively. The fluorescence slope in experiment [4] was -0.384 (inactive). The NADPH fluorescence slope in experiment [5] was 6.1e-07 (inactive). For the same compound, the slope in experiment [6] is 0.00608 (inactive). Also, the outcome in experiment [7] was inactive.

These data come from PubChem BioAssay.
